OX1R antag-1 = human HCRTR1 antagonism; O43613; CHO/OX1R cells, Fluo-8 calcium fluorescence, orexin A; inhibition, % at 5 µM; 330,000 tested, 0.43% active;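 active means inhibition above its plate's threshold, mean inhibition of all tested compounds on the plate plus 3 SD, cut at about 37% in these data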;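 further: 0% = orexin A challenge wells and 100% = SB-334867-A antagonist wells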
GPR7 antagonist = human neuropeptides B/W receptor 1 antagonism; P48145; GPR7-expressing cells, fluorescence antagonist assay; inhibition, % at 4.4 µM; 290,000 tested, 1.1% active; in the data active means inhibition above about 16%, passing the limit was not always enough;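 further: cells stimulated with the agonist NPW; 0% = agonist with vehicle and 100% = vehicle without agonist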
Target sequence (P48145 whole entry, looked up): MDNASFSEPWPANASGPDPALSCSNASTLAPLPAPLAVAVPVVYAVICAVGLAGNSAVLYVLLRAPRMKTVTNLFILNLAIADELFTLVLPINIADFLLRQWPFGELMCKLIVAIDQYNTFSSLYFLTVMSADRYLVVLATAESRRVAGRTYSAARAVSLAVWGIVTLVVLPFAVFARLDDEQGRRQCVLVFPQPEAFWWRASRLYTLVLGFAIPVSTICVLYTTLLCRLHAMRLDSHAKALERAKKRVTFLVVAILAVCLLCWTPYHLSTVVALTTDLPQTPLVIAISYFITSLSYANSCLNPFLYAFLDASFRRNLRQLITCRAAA
CHO parental Ca = counter-screen for OX1R antagonists: effect in parental CHO cells | 330,000 tested, 0.63% active | parental CHO-K1, ATP-induced calcium, Fluo-8 fluorescence | inhibition, % at 5.6 µM;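 active means inhibition above that plate's mean sample inhibition plus 3 SD, cut at about 26% in these data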;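 further: 0% = ATP-challenged DMSO wells and 100% = DMSO wells without ATP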
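Test system: untransfected parental CHO cell line. Compound: one dose, 5.6 µM nominal. Detection: intracellular calcium via Fluo-8 no-wash fluorescent dye. Measure: % inhibition. Benchmarks: ATP-challenged DMSO wells low, unchallenged DMSO wells high.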
OX1R antag-2 = OX1R (human) antagonism. 330,000 tested, 1.8% active. OX1R-expressing cells, FRET antagonist read-out. O43613. AID 485270. inhibition, % at 6.6 µM; in the data active means inhibition mostly above about 38%, no sharp cut-off; inactive means mostly below about 40%;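 further: 0% = agonist challenge alone and 100% = reference antagonist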
TAAR1 agonist = agonists of human TAAR1 | 360,000 tested, 0.99% active | AID 624467 | CHO RD-HGA16 TAAR1, Fluo-8 calcium fluorescence; vehicle wells 0%, saturating PEA agonist 100% | activation, % at 3 µM;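 active means activation above the mean activation of all test compounds in the run plus 3 SD, cut at about 38% in these data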
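Assay system: CHO-derived RD-HGA16 cells with stable Gα16 and human TAAR1; timing: 17-24 h seeding, 75 min 37 °C dye, 30 min RT; read-out: % activation from peak over basal fluorescence ratio, DMSO-to-PEA scaled; measured by: kinetic Fluo-8 calcium fluorescence; benchmarks: low control DMSO, high control PEA (EC100); doses: 3 µM single concentration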
TAAR1 antag = human TAAR1 antagonism; Q96RJ0; CHO RD-HGA16 TAAR1, Fluo-8 calcium fluorescence, antagonist; inhibition, % at 3 µM; 360,000 tested, 1.5% active; AID 624466;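 active means inhibition above a per-plate cutoff, the mean inhibition of test compounds on that plate plus 3 SD, cut at about 49% in these data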;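 further: 0% = DMSO plus EC80 beta-PEA response and 100% = DMSO alone without agonist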
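System: CHO RD-HGA16 cells bearing hTAAR1. Reagent: EC80 β-phenethylamine stimulus. Schedule: seeding 17-24 h prior, 75-min 37 °C, 30-min RT dye loading. Signal: Fluo-8 intracellular calcium dye fluorescence, real-time kinetic reads. Read-out: % inhibition from peak post-agonist over basal fluorescence ratio. Benchmarks: vehicle wells and EC80 agonist wells. Replicates: n of 1.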
TAAR1 ag conf = human TAAR1 agonism, confirmed; AID 651783; CHO RD-HGA16 TAAR1, Fluo-8 calcium fluorescence; scaled: DMSO 0%, maximal phenethylamine 100%; activation, % at 3 µM; 2,400 tested, 82% active; shares compounds with TAAR1 agonist;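 active means activation above a cutoff set at the run's mean compound activation plus 3 SD, cut at about 39% in these data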
Ga16 ag counter = counter-screen for TAAR1 agonists: nonselective agonists in parental cells; CHO-Ga16 parental, Fluo-8 calcium fluorescence; normalized to maximal ATP response, DMSO zero; activation, % at 3 µM; shares compounds with TAAR1 agonist; 2,400 tested, 50% active; AID 651787;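 active means activation above the run cutoff, the mean activation over all tested wells plus 3 SD, cut at about 12% in these data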;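 further: 0% = DMSO wells and 100% = maximal ATP response on the peak over basal ratio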
TAAR1 desensitize = human TAAR1 agonist that also desensitizes the receptor | shares compounds with TAAR1 agonist | CHO RD-HGA16 hTAAR1, Fluo-8 calcium, beta-PEA response inhibition | inhibition, % at 3 µM | 2,400 tested, 46% active;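 active means inhibition above the run cutoff, the mean inhibition of all test compounds plus 3 SD, cut at about 49% in these data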;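 further: beta-PEA stimulus applied at its EC80; loss of beta-PEA calcium signal after compound pretreatment read as receptor desensitization; 0% = DMSO with beta-PEA at EC80 and 100% = DMSO alone without agonist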
Ga16 antag count = nonselective Ga16 antagonist in TAAR1 agonist counter-screen; 2,400 tested, 39% active; CHO-Ga16 ATP-induced calcium, Fluo-8 fluorescence; AID 651952; shares compounds with TAAR1 agonist; inhibition, % at 3 µM;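 active means inhibition above the plate's mean compound inhibition plus 3 SD, computed per plate, cut at about 22% in these data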;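 further: 0% = EC80 ATP with DMSO and 100% = DMSO wells without ATP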
* marks the source's active call; other numbers are inactive results. An excerpt weighted towards active compounds, which were near 4.6% of everything screened.

What do the screens show for `Cc1ccccc1N1CC(C(=O)Nc2nnc(SCCN3CCOCC3)s2)CC1=O` (stereo unspecified)?
OX1R antag-1: -21; GPR7 antagonist: 1; CHO parental Ca: -11; OX1R antag-2: 12; TAAR1 agonist: -1; TAAR1 antag: 15

What do the screens show for `O=C(COC(=O)c1cc2ccccc2cc1O)Nc1cccnc1Cl`?
OX1R antag-1: -20; GPR7 antagonist: -6; CHO parental Ca: -9; OX1R antag-2: 12; TAAR1 agonist: 48*; TAAR1 antag: 31; TAAR1 ag conf: 21; Ga16 ag counter: 11; TAAR1 desensitize: 28; Ga16 antag count: 18

Results for c1ccc(N/N=C(\Cc2nc3ccccc3[nH]2)c2ccccc2)cc1 ?
OX1R antag-1: -25; GPR7 antagonist: -9; CHO parental Ca: -21; OX1R antag-2: 19; TAAR1 agonist: -1; TAAR1 antag: 1

How did OC(COc1c(F)cc(Br)cc1F)CN1CCc2ccccc2C1 (stereo unspecified) do in these assays?
OX1R antag-1: -38; GPR7 antagonist: -10; CHO parental Ca: -17; OX1R antag-2: 12; TAAR1 agonist: 55*; TAAR1 antag: 11; TAAR1 ag conf: 66*; Ga16 ag counter: 0; TAAR1 desensitize: 17; Ga16 antag count: 10

What do the screens show for `COC(=O)c1cnn2c(C(F)(F)F)cc(-c3ccccc3)nc12`?
OX1R antag-1: -31; GPR7 antagonist: -11; CHO parental Ca: 2; OX1R antag-2: 18; TAAR1 agonist: 6; TAAR1 antag: -8

How did CCc1nnc(NC(=O)CCC(=O)NCCc2ccccc2)s1 do in these assays?
OX1R antag-1: -7; GPR7 antagonist: 2; CHO parental Ca: -4; OX1R antag-2: 7; TAAR1 agonist: 49*; TAAR1 antag: -9; TAAR1 ag conf: 16; Ga16 ag counter: 0; TAAR1 desensitize: -2; Ga16 antag count: 7

What do the screens show for `O=C(Nc1ccc(C(=O)O)cc1)/C(=C\C=C\c1ccccc1)NC(=O)c1cccc(Br)c1`?
OX1R antag-1: -6; GPR7 antagonist: 2; CHO parental Ca: -5; OX1R antag-2: 11; TAAR1 agonist: 0; TAAR1 antag: 9

What do the screens show for `N#Cc1ccc(CN(Nc2ccccc2)c2ccccc2)cc1`?
TAAR1 agonist: 4; TAAR1 antag: 40

What do the screens show for `Cc1cc(C)cc(NC(=O)N2CCc3ccccc3C2)c1`?
GPR7 antagonist: 6; TAAR1 agonist: 58*; TAAR1 antag: 11; TAAR1 ag conf: 67*; Ga16 ag counter: -1; TAAR1 desensitize: 11; Ga16 antag count: 3

What do the screens show for `c1nc(SSc2ncnc3nc[nH]c23)c2[nH]cnc2n1`?
TAAR1 agonist: 1; TAAR1 antag: -5

What do the screens show for `COc1cc(/C=C/C(=O)c2ccc3c(c2)OCCO3)cc(Br)c1OCC(=O)N(C)C`?
OX1R antag-1: -22; GPR7 antagonist: 15; CHO parental Ca: -28; OX1R antag-2: 9; TAAR1 agonist: 8; TAAR1 antag: 13

What do the screens show for `COc1ccc(/C=C2\SC(=O)N(CC(=O)Nc3cccnc3)C2=O)cc1OC`?
OX1R antag-1: -11; GPR7 antagonist: -1; CHO parental Ca: -7; OX1R antag-2: 17; TAAR1 agonist: 4; TAAR1 antag: -10

Screening results deposited in PubChem BioAssay by The Scripps Research Institute Molecular Screening Center.
